Source: PubChem
RGS4 block: inhibitors of human RGS4. P49798. HEK293 M3R/RGS4 inducible, Fluo-4 calcium flux; stronger effect = higher value; triggered by carbachol at its EC20. B-score at 10 µM. hit rate 0.45% among 310,000. AID 463165;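 active means B-score, a plate-corrected calcium signal, over three deviations above library mean, with baseline fluorescence within five deviations of library mean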;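 further: RGS4 expression induced by doxycycline in cells with stable M3 receptor; B-score is computed from the integrated fluorescence ratio over baseline after carbachol; higher B-score means a larger calcium signal and so more RGS4 inhibition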
Target sequence (P49798 whole entry, looked up): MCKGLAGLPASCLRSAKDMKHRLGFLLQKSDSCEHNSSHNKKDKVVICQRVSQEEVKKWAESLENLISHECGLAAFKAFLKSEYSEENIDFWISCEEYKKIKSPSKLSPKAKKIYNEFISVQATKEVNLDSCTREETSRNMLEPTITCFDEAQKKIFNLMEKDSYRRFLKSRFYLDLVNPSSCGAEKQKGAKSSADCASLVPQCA
MrgX1 allo act: human MrgX1 positive allosteric modulation, primary screen. hit rate 0.63% among 310,000. B-score at 10 µM. MrgX1-HEK293, Fluo-4 calcium flux, FDSS; stronger effect = higher value. Q96LB2;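 active means plate-corrected calcium response at least 3 library SD above typical, normal starting fluorescence, not activating the receptor alone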;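 further: compound read alongside a low EC10 to EC30 dose of BAM8-22 agonist; peak minus trough fluorescence over baseline measured at the second addition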
Target sequence (Q96LB2 whole entry, looked up): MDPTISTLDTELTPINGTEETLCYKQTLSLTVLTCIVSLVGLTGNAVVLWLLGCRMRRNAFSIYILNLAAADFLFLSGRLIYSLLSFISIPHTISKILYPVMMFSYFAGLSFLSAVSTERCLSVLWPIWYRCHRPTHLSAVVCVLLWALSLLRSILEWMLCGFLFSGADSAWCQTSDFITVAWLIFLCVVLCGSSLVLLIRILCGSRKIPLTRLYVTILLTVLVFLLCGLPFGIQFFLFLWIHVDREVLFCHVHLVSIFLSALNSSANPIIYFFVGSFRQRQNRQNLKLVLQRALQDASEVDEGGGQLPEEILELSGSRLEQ
MrgX1 antag: human MrgX1 receptor antagonism, primary screen | AID 588676 | B-score at 10 µM | MRGX1-HEK293 calcium flux, Fluo-4, BAM8-22 antagonism; stronger effect = lower value | Q96LB2 | hit rate 1.3% among 310,000;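 active means calcium-response B-score plate-corrected more than 3 library SD below zero, starting fluorescence within 5 deviations, no agonist response on first addition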;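 further: peak minus trough fluorescence over baseline after final BAM8-22 challenge near maximal dose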
MrgX1 ag: human MrgX1 receptor agonism, primary screen | B-score at 10 µM | Q96LB2 | AID 588627 | hit rate 0.44% among 310,000 | MrgX1-HEK293 cells, Fluo-4 calcium fluorescence, agonist mode; stronger effect = higher value;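 active means calcium response B-score plate-corrected fluorescence ratio at least 3 library SD, with starting fluorescence B-score inside 5 SD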
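Material – MrgX1-expressing HEK293 cells · Input – 15,000 cells seeded per well · Dosing – compound as first of three additions · Times – overnight seeding, then 1 h dark dye loading · Measured by – kinetic Fluo-4 NW fluorescence of intracellular calcium · Read-out – B-scored fluorescence response ratio · Benchmarks – positive and negative control wells on each plate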
RGS4 act: RGS4 potentiation or activation | HEK293 M3R/inducible RGS4, carbachol calcium flux Fluo4; stronger effect = lower value | B-score at 10 µM | hit rate 0.92% among 310,000;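 active means B-score of the integrated calcium signal more than 4 SD below the library mean, with starting fluorescence not abnormally high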;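 further: negative B-score means reduced calcium response which marks RGS4 activation or potentiation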
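Also added: carbachol at ECmax as muscarinic agonist stimulus; Assay system: HEK293 cells with stable M3R and inducible RGS4; Timing: overnight RGS4 induction, 30 min dye load 37 °C, 20 min compound RT; Measured by: Fluo4-AM (2 µM) calcium-flux fluorescence, kinetic read.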
MrgX1 ant reconf: reconfirmed antagonist of human MrgX1 receptor signaling; shares compounds with MrgX1 antag; MrgX1-HEK293, BAM8-22 calcium flux, Fluo-4; stronger effect = lower value; remaining BAM8-22 calcium response % of control (stronger effect = lower value), % at 10 µM; hit rate 19% among 2,300;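 active means remaining agonist calcium response no higher than 100% minus 3 SD of agonist-only control wells, with starting fluorescence near control levels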;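 further: agonist BAM8-22 given at a near maximal EC90 to ECmax level; peak minus minimum fluorescence divided by baseline after agonist addition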
HEK293 Ca flux: counter-screen for MrgX1 antagonists: effect in parental HEK293 cells; Fluo-4 calcium fluorescence, FDSS; fluorescence ratio F(max-min)/F0 at 10 µM; AID 624111; hit rate 2% among 4,000; shares compounds with MrgX1 antag;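 active means duplicate-averaged calcium fluorescence ratio at least three times the standard deviation of buffer wells, a nonspecific response in parental cells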
HEK293 Ca counter: activity in parental HEK293 cells without MrgX1; shares compounds with MrgX1 antag; parental HEK293 calcium flux, Fluo-4 fluorescence ratio; stronger effect = higher value; fluorescence ratio F(max-min)/F0 at 10 µM; hit rate 0.4% among 4,000; AID 624114;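 active means calcium fluorescence ratio, averaged over duplicates, at least 3 SD of the buffer-well ratio, meaning a nonspecific response in receptor-free cells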;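 further: untransfected parental HEK293 lacking MrgX1 used as counterscreen for MrgX1 allosteric activators; fluorescence change taken during the second addition on a kinetic imager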
HEK293 Ca cntr2: counter-screen for MrgX1 activators: effect in parental HEK293 cells | shares compounds with MrgX1 antag | Fluo-4 calcium fluorescence (FDSS); stronger effect = higher value | fluorescence ratio F(max-min)/F0 at 10 µM | AID 624115 | hit rate 8.7% among 4,000;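 active means calcium fluorescence ratio at least three times the spread of buffer wells, meaning a non-specific response in parental cells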
* marks the source's active call; other numbers are inactive results; i = inactive; / = not tested or not shown. Most compounds without a hit are left out; they make up all but 3.5% or so of the library.

SMILES	RGS4 block	MrgX1 allo act	MrgX1 antag	MrgX1 ag	RGS4 act	MrgX1 ant reconf	HEK293 Ca flux	HEK293 Ca counter	HEK293 Ca cntr2
O=C1c2cccc3c(N4CCCCC4)ccc(c23)C(=O)N1c1cccc(O)c1	i	i	-5.2*	i	i	i	i	i	i
CCn1cc([N+](=O)[O-])c(C(=O)Nc2nc(-c3ccc(C)cc3)c(C)s2)n1	i	i	-10*	i	i	i	i	i	i
O=C(Cn1cnc2c(oc3ccccc32)c1=O)c1ccccc1	i	i	-8.2*	i	i	i	i	i	i
COC(=O)c1cc(C#N)c(OC)nc1C	i	i	-5.1*	i	i	i	i	i	i
Nc1nnnn1/N=C/c1ccccc1OCc1ccc(Cl)cc1Cl	i	i	-4.8*	i	i	i	i	i	i
CN(CC(=O)Nc1c(Cl)cccc1Cl)C(=O)c1ccc2nc[nH]c2c1	i	i	-7.1*	i	i	73%*	i	i	i
Cc1cccc(NC(=O)C(=O)NCC2CCCN2S(=O)(=O)c2cccs2)c1C (stereo not drawn)	i	i	-5.5*	i	i	i	i	i	i
Cc1ccc(C(=O)NCC(c2ccc(F)cc2)N2CCOCC2)cc1 (stereo not drawn)	i	i	i	i	i	/	/	/	/
NC(CC(=O)O)c1cccc(OCc2ccccc2)c1 (stereo not drawn)	/	i	-5.4*	i	/	75%*	i	i	i
Cc1ccc(N2CC(NC(=O)C(=O)c3c[nH]c4ccccc34)CC2=O)cc1C (stereo not drawn)	i	i	i	i	i	/	/	/	/
Cc1cc(C)c(NC(=O)COC(=O)C2CCN(c3ccc(C(F)(F)F)cn3)CC2)c(Cl)c1	i	i	i	i	i	/	/	/	/
COC(=O)c1ccn(CC(=O)NC2CCCCC2)n1	i	i	i	i	i	/	/	/	/
Oc1ccccc1NCC(O)Cn1ccc2ccccc21 (stereo not drawn)	i	i	-5.3*	i	i	i	i	i	i
O=C(CN1CCC(NC(=O)Nc2ccccc2)CC1)Nc1ccc([N+](=O)[O-])cc1	i	i	i	i	i	/	/	/	/
CCC(C)c1ccc(OCC(=O)O)cc1 (stereo not drawn)	i	i	-6.9*	i	i	i	i	i	i
CN(C)C(CNC(=O)CCc1c[nH]c2ccccc12)c1ccccc1 (stereo not drawn)	i	i	i	i	i	/	/	/	/
COc1ccc(C(=O)COC(=O)CCN2C(=O)C3C4CC(C(Br)C4Br)C3C2=O)cc1 (stereo not drawn)	i	i	-5.4*	i	i	i	i	i	i
Cc1ccc(NS(=O)(=O)c2ccc(C(=O)NCc3ccncc3)cc2)cc1	i	i	-4.6*	i	i	79%*	i	i	i
COC(=O)C1CN(C(=O)COc2ccc(Cl)c(C)c2)c2ccccc2O1 (stereo not drawn)	i	i	i	i	i	/	/	/	/
CC1CCN(C(=O)CSc2nc3[nH]ncc3c(=O)[nH]2)CC1	i	i	-6.4*	i	i	i	i	i	i
O=C(NNS(=O)(=O)c1ccccc1)C1CC(c2cccnc2)=NO1 (stereo not drawn)	i	i	i	i	i	/	/	/	/
CCOC(=O)C[C@H]1c2cc(F)ccc2S(=O)(=O)N1C1CCCCC1	i	i	-6.4*	i	i	i	i	i	i
CC1=CC(=O)C=C(C)C1=NOS(=O)(=O)c1ccccc1	i	/	/	/	i	/	/	/	/
CCOC(=O)c1sc2cc([N+](=O)[O-])cc(SCC(C)C)c2c1N	i	i	-10*	i	i	i	0.6*	i	i
COc1c2c(nc3ccccc13)OC(C(C)(O)CO)C2 (stereo not drawn)	i	i	-6.9*	i	i	i	i	i	i
SMILES	RGS4 block	MrgX1 allo act	MrgX1 antag	MrgX1 ag	RGS4 act	MrgX1 ant reconf	HEK293 Ca flux	HEK293 Ca counter	HEK293 Ca cntr2
N#Cc1c(N)nc2c(c1-c1ccccc1)CCCC2	i	i	i	i	i	/	/	/	/
O=C(CCNC(=O)C1CCN(S(=O)(=O)c2ccc(F)cc2)CC1)Nc1nccs1	i	i	i	i	i	/	/	/	/
O=C(O)CCN1C(=O)c2ccc(NC(=O)CCc3ccccc3)cc2C1=O	i	i	i	i	i	/	/	/	/
COc1ccc(N2CCN(C3CCCCC3NS(=O)(=O)c3ccc(Cl)cc3)CC2)cc1 (stereo not drawn)	i	i	-7.6*	i	i	i	i	i	i
CCN(CC)c1ccc(C=Nc2ccc(N(C)C)cc2)c(O)c1	i	i	-4.6*	i	i	66%*	i	i	i
C=CCOc1ccccc1CN1CCCCCC1	i	i	i	i	i	/	/	/	/
CCc1cccc(NC(=O)C2CCCN(c3ncnc4c3nc3n4CCCCC3)C2)c1 (stereo not drawn)	i	i	i	i	i	/	/	/	/
CCN1CCN(S(=O)(=O)c2cccc3nsnc23)CC1	i	i	i	i	i	/	/	/	/
COc1ccccc1NC(=O)CCCCCN1C(=O)c2cccc([N+](=O)[O-])c2C1=O	i	i	i	i	i	/	/	/	/
CC(C)CCN1CCN(CC(c2ccccc2)c2ccccc2)CC1CCO (stereo not drawn)	i	i	i	i	i	/	/	/	/
CC(=O)NC1CC2CCCC(C1)N2S(=O)(=O)c1ccccc1 (stereo not drawn)	i	i	-8.8*	i	i	i	i	i	i
